Laboratory results as given in PubChem BioAssay AID2522 (Broad Institute, 2010).
Results filed as inconclusive are left out. Active and inactive are the calls of the source.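 Rule for the calls: active = mean inhibition at 30 µM above 50% in every run; inconclusive = inhibition above 50% in some runs but not in others; inactive = inhibition at most 50% in every run.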

Tested on: human washed platelets, A23187-induced P-selectin, flow cytometry
Assay: inhibitors of A23187-stimulated platelet P-selectin exposure, selectivity assay, cell-based, fluorescence, flow cytometry, platelets (AID 2522)
Details: at 30 µM, stronger effect = higher value
In short: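 Material: platelets / Reagent: Ca2+ ionophore A23187 at 10 µM, 15 min stimulation / Doses: single compound dose of 30 µM / Timing: 20 min compound pre-incubation, 15 min A23187, 20 min staining / Measured by: flow cytometry with PE-labeled anti-P-selectin antibody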

## C/C(=N/NC(=O)C1CCCC1)c1ccc(NC(=O)C(F)(F)F)cc1
  inhibition: 6% (inactive)
Measured here: inhibition, second run
  inhibition: 1%
